According to ChEMBL document CHEMBL2311478, “Macrolactonolides: a novel class of anti-inflammatory compounds” (Bioorg Med Chem, 2013):
In brackets after ≈: the same amount, converted by molar mass.

Experiments:
[1] = system: Haemophilus influenzae; assay: Antibacterial activity against Haemophilus influenzae ATTC 49247 by broth microdilution method; assay type: functional
Summary of the method: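 CLSI broth microdilution with double dilutions in 96-well plates. For streptococci, 5% horse serum replaced lysed blood in the medium. Inocula were grown on Columbia agar with 5% sheep blood for streptococci, Mueller–Hinton chocolate agar for H. influenzae, and Mueller–Hinton agar for staphylococci. Read-out is MIC in mg/L.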

[2] = system: Streptococcus pneumoniae; assay: Antibacterial activity against efflux mediated macrolide-resistant Streptococcus pneumoniae Ci137 by broth microdilution method; assay type: functional
Summary of the method: (§1)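 MICs by CLSI broth microdilution with double dilutions, except that Streptococcus medium used 5% horse serum in place of lysed blood. Bacteria were pre-grown on Columbia agar with 5% sheep blood (streptococci) or Mueller–Hinton agar (staphylococci).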

[3] = system: PBMC; assay: Antiinflammatory activity in human PBMC assessed as inhibition of LPS-induced IL-6 production after 6 hrs; assay type: functional, cell-based
Summary of the method: (§2)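 Thawed cryopreserved human PBMCs were preincubated 1 h at 37 °C, 5% CO2, then exposed to test compound for 1 h before LPS, anti-CD3 or PHA stimulation. Supernatants were collected at 6, 24 or 48 h according to each cytokine's peak, and cytokines quantified by Luminex multiplex bead assay. 10-point titration starting at 20 µM, in duplicate, with constant DMSO. Parallel Alamar Blue cytotoxicity check under 48 h PHA.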

[4] = system: PBMC; assay: Antiinflammatory activity in human PBMC assessed as inhibition of LPS-induced IL-8 production after 6 hrs; assay type: functional, cell-based; summary of the method: as §2
[5] = Cmax in Balb/c mouse blood at 2 mg/kg, administered intranasally; assay type: ADME, organism-based; parameters: dose 2 mg/kg, route nasal; conditions: whole blood, inhaled or intranasal
Summary of the method: (§3)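 Male Balb/c mice (21–25 g) dosed intranasally with freshly prepared formulation in 1% DMSO plus 0.125% CMC. Terminal bleeding and lung collection from 5 min to 72 h. K2EDTA blood taken as blood aliquots or spun for plasma. Lung homogenised 1:5 in water. Samples were protein-precipitated with acetonitrile/methanol (2:1) plus roxithromycin internal standard and quantified by LC–MS/MS. LLOQ 0.5 ng/mL (blood/plasma) and 2.5 ng/mL (lung).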

[6] = biological target: T1, Glucocorticoid receptor (Homo sapiens, UniProt P04150); assay: Binding affinity to glucocorticoid receptor (unknown origin) by fluorescence polarization competitive binding assay
T1 sequence (P04150 whole entry): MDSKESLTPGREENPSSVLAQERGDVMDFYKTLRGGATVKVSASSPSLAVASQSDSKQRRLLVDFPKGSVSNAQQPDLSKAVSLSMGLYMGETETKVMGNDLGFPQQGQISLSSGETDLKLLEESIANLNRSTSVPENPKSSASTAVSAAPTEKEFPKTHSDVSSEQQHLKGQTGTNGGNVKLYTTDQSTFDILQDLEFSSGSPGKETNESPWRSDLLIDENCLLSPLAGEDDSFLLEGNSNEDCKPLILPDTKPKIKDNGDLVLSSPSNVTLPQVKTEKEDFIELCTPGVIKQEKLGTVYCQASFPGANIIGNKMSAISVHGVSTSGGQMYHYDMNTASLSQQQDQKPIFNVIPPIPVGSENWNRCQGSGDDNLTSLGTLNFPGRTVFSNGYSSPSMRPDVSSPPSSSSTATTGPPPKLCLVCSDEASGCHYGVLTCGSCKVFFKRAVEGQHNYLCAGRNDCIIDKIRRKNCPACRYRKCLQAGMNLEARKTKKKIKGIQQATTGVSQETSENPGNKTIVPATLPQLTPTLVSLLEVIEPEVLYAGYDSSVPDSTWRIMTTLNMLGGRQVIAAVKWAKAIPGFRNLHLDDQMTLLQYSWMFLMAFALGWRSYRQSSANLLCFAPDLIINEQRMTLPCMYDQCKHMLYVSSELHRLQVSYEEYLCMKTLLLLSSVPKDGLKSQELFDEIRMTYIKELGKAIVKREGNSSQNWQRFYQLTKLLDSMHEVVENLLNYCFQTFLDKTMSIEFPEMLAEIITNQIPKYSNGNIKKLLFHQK

[7] = system: PBMC; assay: Antiinflammatory activity in human PBMC assessed as inhibition of PHA-induced IL-8 production after 6 hrs; assay type: functional, cell-based; summary of the method: as §2
[8] = Drug uptake in mouse J774A1 cells at 10 uM after 3 hrs by LC-MS/MS method; assay type: ADME, cell-based; conditions: j774.a1, 3 h
Summary of the method: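 Uptake in J774A.1 macrophages seeded two days before at 2 × 10^5 cells/well. Cells were exposed to 10 µM compound for 3 h in DMEM/25 mM Hepes without supplements, washed with ice-cold PBS and lysed in 0.5% Triton X-100. Lysate was measured by LC–MS/MS, using a cell volume of 1.68 µL per 10^6 cells. Result is the I/E ratio, with E taken as 10 µM.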

[9] = Tmax in Balb/c mouse blood at 2 mg/kg, administered intranasally; assay type: ADME, organism-based; parameters: dose 2 mg/kg; conditions: whole blood, inhaled or intranasal; summary of the method: as §3
[10] = AUC (0 to infinity) in Balb/c mouse lung at 2 mg/kg, administered intranasally; assay type: ADME, organism-based; parameters: time infinity, route nasal, dose 2 mg/kg; conditions: inhaled or intranasal; summary of the method: as §3
[11] = system: PBMC; assay: Antiinflammatory activity in human PBMC assessed as inhibition of LPS-induced MIP1alpha production after 6 hrs; assay type: functional, cell-based; summary of the method: as §2
[12] = system: PBMC; assay: Antiinflammatory activity in human PBMC assessed as inhibition of anti-CD3-induced IL-1beta production after 48 hrs; assay type: functional, cell-based; summary of the method: as §2
[13] = system: PBMC; assay: Antiinflammatory activity in human PBMC assessed as inhibition of PHA-induced TNFalpha production after 6 hrs; assay type: functional, cell-based; summary of the method: as §2
[14] = biological target: T1, Glucocorticoid receptor; assay: Displacement of [3H]-dexamethasone human glucocorticoid receptor alpha expressed in 293 MSR cells after 60 mins by scintillation counting; assay type: cell-based
[15] = system: Rattus norvegicus; assay: Antiinflammatory activity against ovalbumin-induced airway allergic Brown-Norway rat model assessed as decrease of eosinophils in bronchoalveolar lavage fluid at 32 mg/kg administered intranasally as dry powder measured on day 29 after ovalbumin challenge (reference value: 53.1%); assay type: functional, Lung; parameters: scale not given: the % may be the effect or the level left
[16] = system: PBMC; assay: Antiinflammatory activity in human PBMC assessed as inhibition of PHA-induced MIP1alpha production after 6 hrs; assay type: functional, cell-based; summary of the method: as §2
[17] = Half life in Balb/c mouse lung at 2 mg/kg, administered intranasally; assay type: ADME, organism-based; parameters: dose 2 mg/kg; conditions: inhaled or intranasal; summary of the method: as §3
[18] = AUC (0 to infinity) in Balb/c mouse plasma at 2 mg/kg, administered intranasally; assay type: ADME, organism-based; parameters: time infinity, route nasal, dose 2 mg/kg; conditions: inhaled or intranasal; summary of the method: as §3
[19] = system: Staphylococcus aureus; assay: Antibacterial activity against constitutive-resistant to macrolide, licosamide and streptogramin Staphylococcus aureus PK2 by broth microdilution method; assay type: functional; summary of the method: as §1
[20] = Drug uptake in mouse J774A1 cells assessed as compound retention at 10 uM after 3 hrs by LC-MS/MS method; assay type: ADME, cell-based; conditions: j774.a1, 3 h
Summary of the method: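 J774A.1 cells were loaded with 10 µM compound for 3 h in DMEM/25 mM Hepes, then incubated 3 h in fresh medium. Cells were washed, lysed in 0.5% Triton X-100 and analysed by LC–MS/MS. Retention is the percentage of the initially accumulated amount remaining. Triplicates, mean ± SD from one representative experiment.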

[21] = system: PBMC; assay: Antiinflammatory activity in human PBMC assessed as inhibition of PHA-induced IL-13 production after 24 hrs; assay type: functional, cell-based; summary of the method: as §2
[22] = system: Streptococcus pyogenes; assay: Antibacterial activity against inducible-resistant to macrolide, licosamide and streptogramin Streptococcus pyogenes Finland 11 by broth microdilution method; assay type: functional; summary of the method: as §1
[23] = Tmax in Balb/c mouse plasma at 2 mg/kg, administered intranasally; assay type: ADME, organism-based; parameters: dose 2 mg/kg; conditions: inhaled or intranasal; summary of the method: as §3
[24] = system: Streptococcus pyogenes; assay: Antibacterial activity against efflux mediated macrolide-resistant Streptococcus pyogenes Finland 2 by broth microdilution method; assay type: functional; summary of the method: as §1
[25] = Tmax in Balb/c mouse lung at 2 mg/kg, administered intranasally; assay type: ADME, organism-based; parameters: dose 2 mg/kg; conditions: inhaled or intranasal; summary of the method: as §3

With CC[C@H]1OC(=O)[C@H](C)[C@@H](O[C@H]2C[C@@](C)(OC)[C@@H](O)[C@H](C)O2)[C@H](C)[C@@H](O[C@@H]2O[C@H](C)C[C@H](N(C)C)[C@H]2O)[C@](C)(O)C[C@@H](C)CN(CCCNC(=O)[C@H]2[C@H](C)C[C@H]3[C@@H]4CCC5=CC(=O)C=C[C@]5(C)[C@@]4(F)[C@@H](O)C[C@@]32C)[C@H](C)[C@@H](O)[C@]1(C)O the MIC [1] was 64 µg/mL (≈ 56.3 µM), the MIC [2] was 32 µg/mL (≈ 28.2 µM) and the EC50 [3] was > 20000 nM. The EC50 [4] was 9000 nM, the Cmax [5] was 169 ng/mL and the EC50 [6] was 4160 nM. The EC50 [7] was 3050 nM, the Drug uptake [8] was “Active” and the Tmax [9] was 15 min. For the same molecule, the AUC(0-inf) [10] was 9680 ng·h/mL, the EC50 [11] was 7900 nM and the EC50 [12] was 30 nM. It also gave an EC50 [13] of 1330 nM, an EC50 [14] of 430 nM and an Activity [15] of 43.6%. The EC50 [16] was 2630 nM, the half-life [17] was 1200 min and the AUC(0-inf) [18] was 181 ng·h/mL. The MIC [19] was > 64 µg/mL, the Drug uptake [20] was “Active” and the EC50 [21] was 420 nM. For the same molecule, the MIC [22] was 32 µg/mL (≈ 28.2 µM), the Tmax [23] was 15 min and the MIC [24] was 32 µg/mL (≈ 28.2 µM). For the same molecule, the Tmax [25] was 4.8 min.
